Converted amounts (≈) assume the structure as drawn.
What was measured:
[1] = system: Candida albicans; test: Antifungal activity against Candida albicans after 24 hrs by EUCAST method; format: functional
[2] = n-Octanol/water partition coefficient, log P of compound by HPLC analysis; format: physicochemical
[3] = Stability in human plasma by HPLC analysis; format: ADME, cell-free
Summary of the method: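 Compound stock was added to 80% human plasma (diluted with 0.02 M phosphate buffer, pH 7.4) at 37 °C. Samples taken over time were stopped with 0.01 M HCl in methanol and centrifuged 5 min at 5000 g. Supernatant was analysed by HPLC-UV at 274 nm (C18, water/ACN + 0.1% TFA, isocratic, 1 mL/min).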

[4] = Aqueous solubility of compound at 50 mg after 1 hr by HPLC analysis; format: physicochemical; settings: water
[5] = system: Candida dubliniensis; test: Antifungal activity against Candida dubliniensis CBS7987 assessed as zone of inhibition by disc diffusion method; format: functional
Summary of the method: (§1)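 Disc diffusion on potato dextrose medium with 0.8% agar against Candida strains. Fluconazole and amphotericin B served as positive controls. Inhibition zone was measured in mm.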

[6] = system: Candida albicans; test: Antifungal activity against Candida albicans ATCC 10231 assessed as zone of inhibition by disc diffusion method; format: functional; summary of the method: as §1
[7] = system: Nakaseomyces glabratus; test: Antifungal activity against Candida glabrata ATCC 2001 assessed as zone of inhibition by disc diffusion method; format: functional; summary of the method: as §1
[8] = system: Candida tropicalis; test: Antifungal activity against Candida tropicalis KUEN 1025 assessed as zone of inhibition by disc diffusion method; format: functional; summary of the method: as §1
[9] = system: Candida parapsilosis; test: Antifungal activity against Candida parapsilosis ATCC 22019 assessed as zone of inhibition by disc diffusion method; format: functional; summary of the method: as §1
[10] = system: Blood; test: Antioxidant activity in human blood assessed as total antioxidant capacity at 10 uM after 48 hrs (reference value: 6.3 +/- 0.5); format: functional
[11] = system: Streptococcus pneumoniae; test: Antibacterial activity against Streptococcus pneumoniae incubated for 18 to 24 hrs by CLSI-based broth microdilution method; format: functional
[12] = system: Staphylococcus aureus; test: Antibacterial activity against Staphylococcus aureus incubated for 18 to 24 hrs by CLSI-based broth microdilution method; format: functional
[13] = system: Escherichia coli; test: Antibacterial activity against Escherichia coli incubated for 18 to 24 hrs by CLSI-based broth microdilution method; format: functional
[14] = system: Streptococcus agalactiae; test: Antibacterial activity against Streptococcus agalactiae incubated for 18 to 24 hrs by CLSI-based broth microdilution method; format: functional
[15] = system: Enterococcus faecalis; test: Antibacterial activity against Enterococcus faecalis incubated for 18 to 24 hrs by CLSI-based broth microdilution method; format: functional
[16] = system: Staphylococcus epidermidis; test: Antibacterial activity against Staphylococcus epidermidis incubated for 18 to 24 hrs by CLSI-based broth microdilution method; format: functional
[17] = system: Acinetobacter baumannii; test: Antibacterial activity against Acinetobacter baumannii incubated for 18 to 24 hrs by CLSI-based broth microdilution method; format: functional
[18] = system: Pseudomonas aeruginosa; test: Antibacterial activity against Pseudomonas aeruginosa incubated for 18 to 24 hrs by CLSI-based broth microdilution method; format: functional
[19] = system: Streptococcus pyogenes; test: Antibacterial activity against Streptococcus pyogenes incubated for 18 to 24 hrs by CLSI-based broth microdilution method; format: functional
[20] = system: Klebsiella pneumoniae; test: Antibacterial activity against Klebsiella pneumoniae incubated for 18 to 24 hrs by CLSI-based broth microdilution method; format: functional

Compound: Cc1ccc(C(C)C)cc1OC(=O)CCC(=O)N[C@@H](CCCNC(=N)N)C(=O)O
- MIC [1]: > 6400 µg/mL

Compound: Cc1ccc(C(C)C)cc1OC(=O)CCC(=O)N[C@@H](CCCCN)C(=O)O
- MIC [1]: > 6400 µg/mL

Compound: Cc1ccc(C(C)C)cc1OC(=O)CCCC(=O)NCC(=O)O
- MIC [1]: > 6400 µg/mL

Compound: Cc1ccc(C(C)C)cc1OC(=O)CCCC(=O)O
- MIC [1]: > 6400 µg/mL

Compound: Cc1ccc(C(C)C)cc1OC(=O)CCC(=O)NCC(=O)O
- MIC [1]: 6400 µg/mL (≈ 20800 µM)

Compound: Cc1ccc(C(C)C)cc1OC(=O)CCCC(=O)N[C@@H](CCCNC(=N)N)C(=O)O
- MIC [1]: > 6400 µg/mL

Compound: Cc1ccc(C(C)C)cc1OC(=O)CCC(=O)N[C@@H](Cc1c[nH]cn1)C(=O)O
- MIC [1]: > 6400 µg/mL
- logP [2]: < 2.4

Compound: Cc1ccc(C(C)C)cc1OC(=O)CCCC(=O)N[C@@H](CCCCN)C(=O)O
- MIC [1]: > 6400 µg/mL

Compound: CC(C)=CCC[C@@H](C)CC(=O)Oc1cc(C(C)C)ccc1C
- MIC [1]: > 6400 µg/mL

Compound: CC(C)=CC(=O)Oc1cc(C(C)C)ccc1C
- MIC [1]: > 6400 µg/mL

Compound: CC(C)=CCOc1cc(C(C)C)ccc1C
- K [3]: 0.0294 h⁻¹

Compound: Cc1ccc(C(C)C)cc1OC(=O)CCC(=O)NCCN.Cl
- MIC [1]: 3200 µg/mL

Compound: Cc1ccc(C(C)C)cc1OC(=O)CCCC(=O)N[C@@H](Cc1c[nH]cn1)C(=O)O
- MIC [1]: > 6400 µg/mL
- logP [2]: < 2.4
- solubility at 1 h [4]: 3330 µg/mL (≈ 8300 µM)

Compound: Cc1ccc(C(C)C)cc1OC(=O)CCC(=O)NCCN(C)C.Cl
- MIC [1]: > 6400 µg/mL

Compound: CC(C)=CCC/C(C)=C/COc1cc(C(C)C)ccc1C
- K [3]: 0.1716 h⁻¹

Compound: Cc1ccc(C(C)C)cc1OC(=O)CCCC(=O)NCCN.Cl
- MIC [1]: > 6400 µg/mL

Compound: CC(C)=CCC/C(C)=C/C(=O)Oc1cc(C(C)C)ccc1C
- MIC [1]: > 6400 µg/mL

Compound: CC(C)=CCC/C(C)=C/CC/C(C)=C/COc1cc(C(C)C)ccc1C
- MIC [1]: > 6400 µg/mL

Compound: Cc1ccc(C(C)C)cc1OC(=O)CCCC(=O)NCCN(C)C.Cl
- MIC [1]: > 6400 µg/mL

Compound: C[C@@H]1[C@H](O)[C@@H](C)/C=C/C=C/C=C/C=C/C=C/C=C/C=C/[C@H](O[C@@H]2O[C@H](C)[C@@H](O)[C@H](N)[C@@H]2O)C[C@@H]2O[C@](O)(C[C@@H](O)C[C@@H](O)[C@H](O)CC[C@@H](O)C[C@@H](O)CC(=O)O[C@H]1C)C[C@H](O)[C@H]2C(=O)O [AMPHOTERICIN B]
- inhibition zone (IZ) [5]: 10 mm
- inhibition zone (IZ) [6]: 10 mm
- inhibition zone (IZ) [7]: 12 mm
- inhibition zone (IZ) [8]: 10 mm
- inhibition zone (IZ) [9]: 9 mm

Compound: O=C1O[C@H]([C@@H](O)CO)C(O)=C1O [ASCORBIC ACID]
- Activity [10]: 19.4

Compound: Cc1ccc(C(C)C)cc1O [CARVACROL]
- inhibition zone (IZ) [5]: 7 mm
- MIC [11]: 64 to 256 µg/mL (≈ 426 to 1700 µM)
- MIC50 [11]: 128 µg/mL (≈ 852 µM)
- MIC90 [11]: 256 µg/mL (≈ 1700 µM)
- inhibition zone (IZ) [6]: 9 mm
- MIC [12]: 256 µg/mL (≈ 1700 µM)
- MIC50 [12]: 256 µg/mL (≈ 1700 µM)
- MIC90 [12]: 256 µg/mL (≈ 1700 µM)
- MIC [13]: 256 µg/mL (≈ 1700 µM)
- MIC50 [13]: 256 µg/mL (≈ 1700 µM)
- MIC90 [13]: 256 µg/mL (≈ 1700 µM)
- MIC [14]: 256 to 512 µg/mL (≈ 1700 to 3410 µM)
- MIC50 [14]: 256 µg/mL (≈ 1700 µM)
- MIC90 [14]: 512 µg/mL (≈ 3410 µM)
- inhibition zone (IZ) [7]: 8 mm
- MIC [15]: 128 to 512 µg/mL (≈ 852 to 3410 µM)
- MIC50 [15]: 256 µg/mL (≈ 1700 µM)
- MIC90 [15]: 256 µg/mL (≈ 1700 µM)
- MIC [16]: 256 µg/mL (≈ 1700 µM)
- MIC50 [16]: 256 µg/mL (≈ 1700 µM)
- MIC90 [16]: 256 µg/mL (≈ 1700 µM)
- MIC [1]: 1250 µg/mL (≈ 8320 µM)
- logP [2]: 3.5
- inhibition zone (IZ) [8]: 10 mm
- MIC [17]: 64 to 256 µg/mL (≈ 426 to 1700 µM)
- MIC50 [17]: 128 µg/mL (≈ 852 µM)
- MIC90 [17]: 256 µg/mL (≈ 1700 µM)
- inhibition zone (IZ) [9]: 7 mm
- MIC [18]: ≥ 512 µg/mL
- MIC50 [18]: > 512 µg/mL
- MIC90 [18]: > 512 µg/mL
- MIC [19]: 64 to 256 µg/mL (≈ 426 to 1700 µM)
- MIC50 [19]: 128 µg/mL (≈ 852 µM)
- MIC90 [19]: 256 µg/mL (≈ 1700 µM)
- MIC [20]: 512 µg/mL (≈ 3410 µM)
- MIC50 [20]: 512 µg/mL (≈ 3410 µM)
- MIC90 [20]: 512 µg/mL (≈ 3410 µM)

Compound: OC(Cn1cncn1)(Cn1cncn1)c1ccc(F)cc1F [FLUCONAZOLE]
- MIC [1]: 250 µg/mL (≈ 816 µM)

Reference: ChEMBL document CHEMBL4364268, “Carvacrol prodrugs as novel antimicrobial agents” (Eur J Med Chem, 2019)
